From ChEMBL document CHEMBL1127078, “Fluorocyclopropyl quinolones. 1. Synthesis and structure-activity relationships of 1-(2-fluorocyclopropyl)-3-pyridonecarboxylic acid antibacterial agents” (J Med Chem, 1993) come the findings set out here.

SMILES strings stand for the structures. Values after ≈ are worked out from the molar mass of the structure shown. Where only a bound is given, the exact number is not on record here.

What all share (assay type): functional
The test system of one experiment is Enterococcus faecalis. As to the kind of experiment: Tested for minimum inhibitory concentration against Enterococcus faecalis ATCC 19433. In short, it runs like this: (§1)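 Twofold broth microdilution in Mueller-Hinton broth, inoculum approximately 10^6 cfu/mL. Plates incubated 18 h at 37 °C. MIC taken as the lowest concentration preventing visible bacterial growth.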

The next experiment relates to Streptococcus pyogenes. Put plainly: Tested for minimum inhibitory concentration against Streptococcus pyogenes G-36. In short, it runs like this: as §1
The test system of experiment [1] is Staphylococcus aureus. Put plainly: Tested for minimum inhibitory concentration against Staphylococcus aureus Smith. In short, it runs like this:
as §1

The subject of a further experiment is Pseudomonas aeruginosa. Put plainly: Tested for minimum inhibitory concentration against Pseudomonas aeruginosa 32121. In short, it runs like this: as §1
In experiment [2] the test system is Staphylococcus aureus. As to the kind of experiment: Tested for minimum inhibitory concentration against Staphylococcus aureus 209P. In short, it runs like this: as §1
Another experiment relates to Klebsiella pneumoniae. Put plainly: Tested for minimum inhibitory concentration against Klebsiella pneumoniae. In short, it runs like this: as §1
The test system of experiment [3] is Staphylococcus epidermidis. Put plainly: Tested for minimum inhibitory concentration against Staphylococcus epidermidis 56556. In short, it runs like this:
as §1

For a further experiment, the system named is Escherichia coli. Put plainly: Tested for minimum inhibitory concentration against Escherichia coli NIHJ. In short, it runs like this: as §1
Another experiment deals with Enterobacter cloacae. As to the kind of experiment: Tested for minimum inhibitory concentration against Enterobacter cloacae 03400. In short, it runs like this: as §1
The next experiment relates to Proteus vulgaris. Put plainly: Tested for minimum inhibitory concentration against Proteus vulgaris 08601. In short, it runs like this: as §1
Where [4] appears, read: Escherichia coli, read-out: MIC.
Where [5] appears, read: Proteus vulgaris, read-out: MIC.

As for `O=C(O)c1cn(C2CC2F)c2cc(N3CCNCC3)c(F)cc2c1=O` (stereo in doubt; 25), the MIC in the experiment with Enterococcus faecalis turned out to be 12.5 µg/mL (≈ 35.8 µM); with Streptococcus pyogenes, 50 µg/mL (≈ 143 µM); against Staphylococcus aureus [1], 0.39 µg/mL (≈ 1.12 µM); in the experiment with Pseudomonas aeruginosa, 0.1 µg/mL (≈ 0.286 µM); in the experiment with Staphylococcus aureus [2], 0.78 µg/mL (≈ 2.23 µM); against Klebsiella pneumoniae, 0.1 µg/mL (≈ 0.286 µM). The MIC in experiment [3] turned out to be 0.78 µg/mL (≈ 2.23 µM).

Take `O=C(O)c1cn(C2CC2F)c2c(F)c(N3CCNCC3)c(F)cc2c1=O` (stereo in doubt; 28): the MIC entry was “<=0.05 ug ml-1” in the experiment on Escherichia coli; 1.56 µg/mL (≈ 4.25 µM) with Enterococcus faecalis; 0.78 µg/mL (≈ 2.12 µM) with Streptococcus pyogenes; 0.1 µg/mL (≈ 0.272 µM) in the experiment with Staphylococcus aureus [1]; “<=0.05 ug ml-1” in the experiment on Pseudomonas aeruginosa; 0.1 µg/mL (≈ 0.272 µM) against Staphylococcus aureus [2]. Also, the MIC result in the experiment on Klebsiella pneumoniae was “<=0.05 ug ml-1”; in experiment [3], 0.2 µg/mL (≈ 0.544 µM).

Take `O=C(O)c1cn(C2CC2F)c2c(F)c(N3CCNCC3)c(F)cc2c1=O` (stereo in doubt; 29): the MIC in the experiment with Escherichia coli (setting [4]) is 0.1 µg/mL (≈ 0.272 µM); in the experiment on Enterococcus faecalis, 25 µg/mL (≈ 68.1 µM); against Enterobacter cloacae it was no more than 0.05 µg/mL; against Streptococcus pyogenes, 50 µg/mL (≈ 136 µM); in the experiment with Proteus vulgaris (setting [5]), no more than 0.05 µg/mL; in the experiment on Staphylococcus aureus [1], 0.78 µg/mL (≈ 2.12 µM). In addition, the MIC in the experiment on Pseudomonas aeruginosa amounted to 0.39 µg/mL (≈ 1.06 µM); against Staphylococcus aureus [2], 1.56 µg/mL (≈ 4.25 µM); in the experiment with Klebsiella pneumoniae, 0.2 µg/mL (≈ 0.544 µM); in experiment [3], 3.13 µg/mL (≈ 8.52 µM).

Regarding `CN1CCN(c2c(F)cc3c(=O)c(C(=O)O)cn(C4CC4F)c3c2F)CC1` (stereo in doubt; 30), the MIC against Enterococcus faecalis is 0.78 µg/mL (≈ 2.05 µM); against Streptococcus pyogenes, 3.13 µg/mL (≈ 8.21 µM); in the experiment with Staphylococcus aureus [1] it was “<=0.05 ug ml-1”; against Pseudomonas aeruginosa, 0.1 µg/mL (≈ 0.262 µM); against Staphylococcus aureus [2], 0.1 µg/mL (≈ 0.262 µM); against Klebsiella pneumoniae, “<=0.05 ug ml-1”. Moreover, the MIC in experiment [3] came to 0.2 µg/mL (≈ 0.524 µM).

Consider `CN1CCN(c2c(F)cc3c(=O)c(C(=O)O)cn(C4CC4F)c3c2F)CC1` (stereo in doubt; 31), for which the MIC is no more than 0.05 µg/mL in the experiment with Escherichia coli (setting [4]); 25 µg/mL (≈ 65.6 µM) in the experiment with Enterococcus faecalis; no more than 0.05 µg/mL against Enterobacter cloacae; 100 µg/mL (≈ 262 µM) in the experiment on Streptococcus pyogenes; no more than 0.05 µg/mL in the experiment with Proteus vulgaris (setting [5]); 1.56 µg/mL (≈ 4.09 µM) against Staphylococcus aureus [1]. Moreover, the MIC in the experiment on Pseudomonas aeruginosa came to 0.78 µg/mL (≈ 2.05 µM); in the experiment on Staphylococcus aureus [2], 1.56 µg/mL (≈ 4.09 µM); against Klebsiella pneumoniae it was 0.2 µg/mL (≈ 0.524 µM); in experiment [3], 3.13 µg/mL (≈ 8.21 µM).

Regarding `C[C@H]1CN(c2c(F)cc3c(=O)c(C(=O)O)cn(C4CC4F)c3c2F)CCN1` (stereo in doubt; 32), the MIC in the experiment with Enterococcus faecalis is 0.78 µg/mL (≈ 2.05 µM); in the experiment on Streptococcus pyogenes, 1.56 µg/mL (≈ 4.09 µM); against Staphylococcus aureus [1] it was “<=0.05 ug ml-1”; in the experiment on Pseudomonas aeruginosa, 0.1 µg/mL (≈ 0.262 µM); against Staphylococcus aureus [2], 0.1 µg/mL (≈ 0.262 µM); in the experiment with Klebsiella pneumoniae, “<=0.05 ug ml-1”. The same compound came in with an MIC in [3] of 0.2 µg/mL (≈ 0.524 µM).

Turning to `C[C@@H]1CN(c2c(F)cc3c(=O)c(C(=O)O)cn(C4CC4F)c3c2F)CCN1` (stereo in doubt; 35), the MIC against Enterococcus faecalis stood at 12.5 µg/mL (≈ 32.8 µM); in the experiment on Streptococcus pyogenes, 50 µg/mL (≈ 131 µM); in the experiment with Proteus vulgaris it was 0.2 µg/mL (≈ 0.524 µM); in the experiment on Staphylococcus aureus [1] (Staphylococcus aureus, read-out: MIC) it was 0.78 µg/mL (≈ 2.05 µM); against Pseudomonas aeruginosa, 0.78 µg/mL (≈ 2.05 µM); with Staphylococcus aureus [2], 1.56 µg/mL (≈ 4.09 µM). Besides, the MIC in the experiment with Klebsiella pneumoniae is 0.2 µg/mL (≈ 0.524 µM); in experiment [3] it was 3.13 µg/mL (≈ 8.21 µM).

In the case of `CN1CCN(c2nc3c(cc2F)c(=O)c(C(=O)O)cn3C2CC2F)CC1` (stereo in doubt; 36), the MIC stood at 1.56 µg/mL (≈ 4.28 µM) in the experiment on Enterococcus faecalis; 6.25 µg/mL (≈ 17.2 µM) against Streptococcus pyogenes; 0.2 µg/mL (≈ 0.549 µM) with Proteus vulgaris; 0.2 µg/mL (≈ 0.549 µM) in the experiment on Staphylococcus aureus [1]; 0.2 µg/mL (≈ 0.549 µM) in the experiment on Pseudomonas aeruginosa; 0.39 µg/mL (≈ 1.07 µM) against Staphylococcus aureus [2]. Moreover, the minimal inhibitory concentration (MIC) in the experiment on Klebsiella pneumoniae amounted to 0.2 µg/mL (≈ 0.549 µM); in experiment [3], 0.39 µg/mL (≈ 1.07 µM).
